Data taken from ChEMBL document CHEMBL4038338 (J Med Chem, 2017).
Calls of active or inactive are those of the source. The rule behind the calls is not given here.

How the values were obtained:
[1] = target: T1, Calpain-1 catalytic subunit (Homo sapiens, UniProt P07384); assay: Inhibition of human erythrocytes calpain-1 using Suc-Leu-Tyr-AMC as substrate by kinetic fluorescence assay
T1 sequence (P07384 whole entry): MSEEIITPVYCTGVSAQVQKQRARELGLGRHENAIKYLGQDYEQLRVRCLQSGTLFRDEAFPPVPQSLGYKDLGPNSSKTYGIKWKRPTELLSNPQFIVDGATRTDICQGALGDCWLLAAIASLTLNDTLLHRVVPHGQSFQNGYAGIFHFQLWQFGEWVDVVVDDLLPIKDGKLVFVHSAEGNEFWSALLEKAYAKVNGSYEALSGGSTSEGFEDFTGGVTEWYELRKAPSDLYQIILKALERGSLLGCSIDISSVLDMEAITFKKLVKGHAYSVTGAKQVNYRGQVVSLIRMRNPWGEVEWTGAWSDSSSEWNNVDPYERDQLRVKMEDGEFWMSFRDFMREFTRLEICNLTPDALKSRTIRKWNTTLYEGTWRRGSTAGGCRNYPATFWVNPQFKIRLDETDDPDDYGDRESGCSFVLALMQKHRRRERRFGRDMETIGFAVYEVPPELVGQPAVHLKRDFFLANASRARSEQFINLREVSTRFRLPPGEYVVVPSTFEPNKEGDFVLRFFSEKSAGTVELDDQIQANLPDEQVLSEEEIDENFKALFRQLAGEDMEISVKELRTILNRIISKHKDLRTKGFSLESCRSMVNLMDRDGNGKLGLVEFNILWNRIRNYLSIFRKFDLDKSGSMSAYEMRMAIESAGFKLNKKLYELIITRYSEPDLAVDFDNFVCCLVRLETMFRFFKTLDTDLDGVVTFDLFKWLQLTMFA

[2] = Selectivity ratio of Ki for human liver cathepsin B to Ki for human erythrocytes calpain-1
Homo sapiens [3] = organism: Homo sapiens; assay: Selectivity ratio of Ki for recombinant human procathepsin K expressed in Escherichia coli to Ki for human erythrocytes calpain-1
Summary of the method: (§1)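 Ki ratios from kinetic fluorescence assays. Cathepsins B (0.25 nM), L (1 nM), K (3 nM) and S (0.5 nM) in MES buffer at pH 6.0. All at room temperature; Ki by Cheng-Prusoff.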

[4] = Selectivity ratio of Ki for human liver cathepsin L to Ki for human erythrocytes calpain-1
Homo sapiens [5] = organism: Homo sapiens; assay: Selectivity ratio of Ki for recombinant human cathepsin S expressed in Escherichia coli to Ki for human erythrocytes calpain-1; summary of the method: as §1
[6] = target: T2, Calpain-1 catalytic subunit (Homo sapiens) (UniProt P07384); assay: Inhibition of human erythrocytes calpain-1 using Suc-Leu-Tyr-AMC as substrate in presence of up to 10 mM glutathione by kinetic fluorescence assay
T2 sequence (whole entry): T1 sequence (P07384 whole entry)

[7] = Thiol reactivity using recombinant human full length 13C-labeled La antigen (100 to 324 residues) expressed in Escherichia coli BL21(DE3) by ALARM NMR

Ki ([1]; read-out: Ki) | inhibition [6] | Ki ([1]; read-out: Ki(app)) | SMILES | Ratio Ki [2] | Ratio Ki (Homo sapiens [3]) | Ratio Ki [4] | Ratio Ki (Homo sapiens [5]) | Thiol reactivity [7]
45 nM | Active | – | NC(=O)C(=O)C(Cc1ccccc1)NC(=O)c1cccnc1-n1cnc(-c2ccccc2)c1 (configuration not stated) | <1 | < 1 | 23 | 54 | Metabolite not detected
43 nM | Active | – | NC(=O)C(=O)C(Cc1ccccc1)NC(=O)c1ccccc1-n1ccc(-c2ccccc2)n1 (configuration not stated) | 7 | 1 | 38 | 82 | Metabolite not detected
81 nM | Active | – | CC(C)(C)c1ccn(-c2ncccc2C(=O)NC(Cc2ccccc2)C(=O)C(N)=O)n1 (configuration not stated) | 16 | 24 | 10 | 56 | Metabolite not detected
41 nM | Active | – | NC(=O)C(=O)C(Cc1ccccc1)NC(=O)c1cccnc1-n1ccc(-c2ccc(CN3CCOCC3)cc2)n1 (configuration not stated) | <1 | < 1 | 5 | 240 | Metabolite not detected
38 nM | Active | – | NC(=O)C(=O)C(Cc1ccccc1)NC(=O)c1cccnc1-c1csc(-c2ccccc2)n1 (configuration not stated) | 39 | 11 | 139 | 310 | Metabolite not detected
122 nM | Active | – | CCCCC(NC(=O)c1cccnc1-c1csc(-c2ccccc2)n1)C(=O)C(N)=O (configuration not stated) | 2 | 1 | 13 | 27 | Metabolite not detected
– | – | 10 nM | NC(=O)C(=O)[C@H](Cc1ccccc1)NC(=O)c1cccnc1-n1ccc(-c2ccccc2)n1 | – | – | – | – | –
21 nM | Active | – | NC(=O)C(=O)C(Cc1ccccc1)NC(=O)c1cccnc1-n1cc(-c2ccccc2)cn1 (configuration not stated) | <1 | 1 | 12 | 14 | Metabolite not detected
164 nM | Active | – | NC(=O)C(=O)C(Cc1ccccc1)NC(=O)c1cccnc1-n1cccn1 (configuration not stated) | 1 | 3 | 20 | 21 | Metabolite not detected
72 nM | Active | – | NC(=O)C(=O)C(Cc1ccccc1)NC(=O)c1cccnc1-n1ccc(-c2ccc(C(F)(F)F)cc2)n1 (configuration not stated) | 11 | 22 | 210 | 87 | Metabolite not detected
146 nM | Active | – | CN1CCC(c2ccn(-c3ncccc3C(=O)NC(Cc3ccccc3)C(=O)C(N)=O)n2)CC1 (configuration not stated) | 2 | 1 | 2 | 89 | Metabolite not detected
38 nM | Active | – | CCCCC(NC(=O)c1cccnc1-n1cnc(-c2ccccc2)c1)C(=O)C(N)=O (configuration not stated) | <1 | < 1 | 22 | 22 | Metabolite not detected
20 nM | Active | – | CCCCC(NC(=O)c1cccnc1-n1cc(-c2ccccc2)cn1)C(=O)C(N)=O (configuration not stated) | <1 | < 1 | 4 | 2 | Metabolite not detected
101 nM | Active | – | NC(=O)C(=O)C(Cc1ccccc1)NC(=O)c1cccnc1-n1cc2c(n1)CCCC2 (configuration not stated) | 2 | 2 | 45 | 10 | Metabolite not detected
82 nM | Active | – | NC(=O)C(=O)C(Cc1ccccc1)NC(=O)c1ccccc1-c1csc(-c2ccccc2)n1 (configuration not stated) | 23 | < 1 | 116 | 186 | Metabolite not detected
32 nM | Active | – | CCCCC(NC(=O)c1cccnc1-n1ccc(-c2ccccc2)n1)C(=O)C(N)=O (configuration not stated) | 1 | 2 | 25 | 61 | Metabolite not detected
48 nM | Active | – | NC(=O)C(=O)C(Cc1ccccc1)NC(=O)c1cccnc1-n1ccc(C2CCOCC2)n1 (configuration not stated) | 14 | 13 | 56 | 147 | Metabolite not detected
177 nM | Active | – | NC(=O)C(=O)C(Cc1ccccc1)NC(=O)c1cccnc1-c1coc(-c2ccccc2)n1 (configuration not stated) | 11 | 20 | 29 | 127 | Metabolite not detected
56 nM | Active | – | NC(=O)C(=O)C(Cc1ccccc1)NC(=O)c1cccnc1-n1ccc(C2CCCCC2)n1 (configuration not stated) | 9 | 10 | 33 | 92 | Metabolite not detected
83 nM | Active | – | COc1ccc(-c2ccn(-c3ncccc3C(=O)NC(Cc3ccccc3)C(=O)C(N)=O)n2)cc1 (configuration not stated) | 11 | 17 | 81 | > 500 | Metabolite not detected
88 nM | Active | – | NC(=O)C(=O)C(Cc1ccccc1)NC(=O)c1cccnc1-n1ccc(-c2ccc(Cl)cc2)n1 (configuration not stated) | 6 | 9 | 89 | > 300 | Metabolite not detected
94 nM | Active | – | NC(=O)C(=O)C(Cc1ccccc1)NC(=O)c1cccnc1-n1ccc(C2CC2)n1 (configuration not stated) | 4 | 7 | 34 | 50 | Metabolite not detected
234 nM | Active | – | NC(=O)C(=O)C(Cc1ccccc1)NC(=O)c1cccnc1-c1nc(-c2ccccc2)cs1 (configuration not stated) | 10 | 11 | 37 | 105 | Metabolite not detected
38 nM | Active | – | NC(=O)C(=O)C(Cc1ccccc1)NC(=O)c1cccnc1-n1ccc(Cc2ccccc2)n1 (configuration not stated) | 9 | 9 | 50 | 75 | Metabolite not detected
